Data as given in ChEMBL document CHEMBL2380254, “Optimization of tocotrienols as antiproliferative and antimigratory leads” (Eur J Med Chem, 2013).

Legend:
Assay type in all cases: functional
[1] = tested on: MDA-MB-231; assay: Growth inhibition of human MDA-MB-231 cells assessed as cell growth at 10 uM after 48 hrs by sulforhodamine B assay; settings: MDA-MB-231, 48 h, read-out: Activity
How it was run: (§1)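 Single-dose NCI-60 screen: adherent cells in RPMI 1640 with 5% FBS were exposed to 10 µM for 48 h at 37 °C after a 24 h preincubation. They were fixed in situ with cold TCA (10% final), stained with 0.4% SRB in 1% acetic acid, solubilized in 10 mM Tris base, and read at 515 nm. Percent growth was taken relative to time-zero and control plates.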

[2] = tested on: DU-145; assay: Growth inhibition of human DU145 cells assessed as cell growth at 10 uM after 48 hrs by sulforhodamine B assay; settings: DU-145, 48 h, read-out: Activity
How it was run: (§2)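 NCI-60 single-dose screen at 10 µM: cells in RPMI 1640 with 5% FBS, preincubated 24 h, then exposed 48 h at 37 °C. TCA fixation (16% final for suspension cells), SRB staining, absorbance 515 nm. Percent growth relative to time-zero and untreated control plates; negative values indicate cell kill.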

[3] = tested on: SN12C; assay: Growth inhibition of human SN12C cells assessed as cell growth at 10 uM after 48 hrs by sulforhodamine B assay; settings: read-out: Activity
How it was run: (§3)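 Single-dose NCI-60 test at 10 µM. Cells were grown in RPMI 1640 with 5% FBS and 2 mM L-glutamine, preincubated 24 h, with T0 plates TCA-fixed. Exposure was 48 h at 37 °C, 5% CO2. Cells were fixed with cold TCA (final 10%, 4 °C, 60 min), stained with SRB and read at 515 nm. Percent growth was taken relative to T0 and untreated control; negative values denote cell kill.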

[4] = tested on: OVCAR-8; assay: Growth inhibition of human OVCAR8 cells assessed as cell growth at 10 uM after 48 hrs by sulforhodamine B assay; settings: OVCAR-8, 48 h, read-out: Activity; how it was run: as §1
[5] = tested on: IGROV-1; assay: Growth inhibition of human IGROV1 cells assessed as cell growth at 10 uM after 48 hrs by sulforhodamine B assay; settings: IGROV-1, 48 h, read-out: Activity; how it was run: as §2
[6] = tested on: SK-MEL-5; assay: Growth inhibition of human SK-MEL-5 cells assessed as cell growth at 10 uM after 48 hrs by sulforhodamine B assay; settings: SK-MEL-5, 48 h, read-out: Activity; how it was run: as §1
[7] = tested on: SK-MEL-28; assay: Growth inhibition of human SK-MEL-28 cells assessed as cell growth at 10 uM after 48 hrs by sulforhodamine B assay; settings: SK-MEL-28, 48 h, read-out: Activity; how it was run: as §1
[8] = tested on: LOX IMVI; assay: Growth inhibition of human LOXIMVI cells assessed as cell growth at 10 uM after 48 hrs by sulforhodamine B assay; settings: read-out: Activity; how it was run: as §2
[9] = tested on: SNB-75; assay: Growth inhibition of human SNB75 cells assessed as cell growth at 10 uM after 48 hrs by sulforhodamine B assay; settings: SNB-75, 48 h, read-out: Activity; how it was run: as §3
[10] = tested on: SF-268; assay: Growth inhibition of human SF268 cells assessed as cell growth at 10 uM after 48 hrs by sulforhodamine B assay; settings: SF-268, 48 h, read-out: Activity; how it was run: as §1
[11] = tested on: NCI-H23; assay: Growth inhibition of human NCI-H23 cells assessed as cell growth at 10 uM after 48 hrs by sulforhodamine B assay; settings: NCI-H23, 48 h, read-out: Activity; how it was run: as §1
[12] = tested on: CCRF-CEM; assay: Growth inhibition of human CCRF-CEM cells assessed as cell growth at 10 uM after 48 hrs by sulforhodamine B assay; settings: read-out: Activity; how it was run: as §2

COc1ccc(CCNCc2c(O)c(C)c(C)c3c2CC[C@@](C)(CC/C=C(\C)CC/C=C(\C)CCC=C(C)C)O3)cc1OC
growth at 10 µM [1]: 78.6% | growth at 10 µM [2]: 110% | growth at 10 µM [3]: 74% | growth at 10 µM [4]: 66.8% | growth at 10 µM [5]: 71.5% | growth at 10 µM [6]: 108% | growth at 10 µM [7]: 92.6% | growth at 10 µM [8]: 52.9% | growth at 10 µM [9]: 80.5% | growth at 10 µM [10]: 98% | growth at 10 µM [11]: 84.9% | growth at 10 µM [12]: 75.3%

CC(C)=CCC/C(C)=C/CC/C(C)=C/CC[C@]1(C)CCc2c(CNCCc3ccc(O)cc3)c(O)c(C)c(C)c2O1
growth at 10 µM [1]: 89.5% | growth at 10 µM [2]: 111% | growth at 10 µM [3]: 95.1% | growth at 10 µM [4]: 84.8% | growth at 10 µM [5]: 78.5% | growth at 10 µM [6]: 111% | growth at 10 µM [7]: 93.4% | growth at 10 µM [8]: 63.9% | growth at 10 µM [9]: 68.1% | growth at 10 µM [10]: 96.9% | growth at 10 µM [11]: 91.5% | growth at 10 µM [12]: 75.2%

CC(C)=CCC/C(C)=C/CC/C(C)=C/CC[C@]1(C)CCc2c3c(c(C)c(C)c2O1)OCN(CCCCCCCCCCO)C3
growth at 10 µM [1]: 112% | growth at 10 µM [2]: 67% | growth at 10 µM [3]: 99.4% | growth at 10 µM [4]: 89.7% | growth at 10 µM [5]: 102% | growth at 10 µM [6]: 95.6% | growth at 10 µM [7]: 98.2% | growth at 10 µM [8]: 93.6% | growth at 10 µM [9]: 91.4% | growth at 10 µM [10]: 94.2% | growth at 10 µM [11]: 90.9% | growth at 10 µM [12]: 87.7%

CC(C)=CCC/C(C)=C/CC/C(C)=C/CC[C@]1(C)CCc2c3c(c(C)c(C)c2O1)OCN(CCCCCCCCCCCCO)C3
growth at 10 µM [1]: 119% | growth at 10 µM [2]: 109% | growth at 10 µM [3]: 97.4% | growth at 10 µM [4]: 100% | growth at 10 µM [5]: 102% | growth at 10 µM [6]: 92.8% | growth at 10 µM [7]: 110% | growth at 10 µM [8]: 100% | growth at 10 µM [9]: 94.6% | growth at 10 µM [10]: 116% | growth at 10 µM [11]: 104% | growth at 10 µM [12]: 95.2%

CC(C)=CCC/C(C)=C/CC/C(C)=C/CC[C@]1(C)CCc2c3c(cc(C)c2O1)OCN(CCCCCCCCCCCCO)C3
growth at 10 µM [1]: 99.8% | growth at 10 µM [2]: 85.4% | growth at 10 µM [3]: 71.8% | growth at 10 µM [4]: 11.7% | growth at 10 µM [5]: 72.5% | growth at 10 µM [6]: 58.1% | growth at 10 µM [7]: 75.3% | growth at 10 µM [8]: 67.1% | growth at 10 µM [9]: 97.7% | growth at 10 µM [10]: 98.7% | growth at 10 µM [11]: 77.3% | growth at 10 µM [12]: 13.6%
